The source made the active and inactive calls. The rule behind the calls is not given here.
Key:
Staphylococcus aureus [1] = test: Induction of morphological changes in Staphylococcus aureus ATCC 29213 assessed as membrane creeping at 1 times MIC after 60 mins by SEM analysis; assay type: functional, organism-based
Outline: (§1)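 S. aureus grown to exponential phase in MHB at 37 °C with shaking at 220 rpm. Cells washed twice in PBS, resuspended to OD600 0.2, then exposed to peptide at 1× MIC for 60 min at 37 °C; untreated cells served as control. Cells were pelleted, PBS-washed, fixed overnight in 2.5% glutaraldehyde at 4 °C, dehydrated through graded ethanol then tert-butanol, and imaged by SEM.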

HepG2 [2] = test: Induction of apoptosis in human HepG2 cells assessed as nuclear fragmentation at 32 uM measured after 8 hrs by DAPI staining based confocal microscopy; assay type: functional, cell-based
Outline: (§2)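 HepG2 cells treated with 32 µM peptide for 2, 4 or 8 h and stained with DAPI. Nuclear morphology imaged by confocal microscopy, with untreated cells as control.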

HepG2 [3] = test: Induction of cell cycle arrest in human HepG2 cells assessed as accumulation at S phase at 64 uM incubated for 24 hrs by annexin-V/FITC staining-based FACS flow cytometry analysis (reference value: 20.51 %); assay type: functional
Cell membrane [4] = test: Induction of cell membrane disruption in Escherichia coli O157:H7 CICC 21530 assessed as propidium iodide-positive cells at 2 times MIC measured after 30 mins by flow cytometry analysis (reference value: 5.7 %); assay type: subcellular
Staphylococcus aureus [5] = test: Bactericidal activity against Staphylococcus aureus ATCC 29213 assessed as bacterial killing at 1 times MIC measured within 5 mins by time kill assay; assay type: functional, organism-based; settings: time min <5
Outline: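 Log-phase S. aureus 29213 exposed to peptide at 1 × MIC in 10 mM PBS pH 7.4 at 37 °C for 0-90 min. Aliquots taken at fixed intervals, diluted and plated on nutrient agar, and colonies counted after 18 h at 37 °C. Average of three independent assays.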

Staphylococcus aureus [6] = test: Induction of morphological changes in Staphylococcus aureus ATCC 29213 assessed as membrane destruction at 1 times MIC after 60 mins by SEM analysis; assay type: functional, organism-based; outline: as §1
HepG2 [7] = test: Induction of apoptosis in human HepG2 cells assessed as nuclei condensation at 32 uM incubated for 2 to 4 hrs by DAPI-staining based confocal microscopy analysis; assay type: functional, cell-based; settings: time 2-4 hrs; outline: as §2
Staphylococcus aureus [8] = test: Induction of morphological changes in Staphylococcus aureus ATCC 29213 assessed as membrane blebbing at 1 times MIC after 60 mins by SEM analysis; assay type: functional, organism-based; outline: as §1
Escherichia coli [9] = test: Induction of morphological changes in Escherichia coli O157:H7 CICC 21530 assessed as membrane creeping at 1 times MIC after 60 mins by SEM analysis; assay type: functional, organism-based
HepG2 [10] = test: Induction of ROS generation in human HepG2 cells assessed as increase in fluorescence intensity up to 32 uM by DCFH-DA staining-based fluorescence analysis; assay type: functional, cell-based; settings: dose microM <=32, time 8.0 hrs, TDE = time-dependent effect
HepG2 [11] = test: Induction of cell cycle arrest in human HepG2 cells assessed as accumulation at sub-G1 phase at 32 uM incubated for 24 hrs by annexin-V/FITC staining-based FACS flow cytometry analysis (reference value: 0.07%); assay type: functional
HepG2 [12] = test: Induction of cell cycle arrest in human HepG2 cells assessed as accumulation at sub-G1 phase at 64 uM incubated for 24 hrs by annexin-V/FITC staining-based FACS flow cytometry analysis (reference value: 0.07%); assay type: functional
Escherichia coli [13] = test: Induction of morphological changes in Escherichia coli O157:H7 CICC 21530 assessed as membrane blebbing at 1 times MIC after 60 mins by SEM analysis; assay type: functional, organism-based
HepG2 [14] = test: Induction of cell cycle arrest in human HepG2 cells assessed as accumulation at G2/M phase at 32 uM incubated for 24 hrs by annexin-V/FITC staining-based FACS flow cytometry analysis (reference value: 28.75 %); assay type: functional
HepG2 [15] = test: Induction of cell cycle arrest in human HepG2 cells assessed as accumulation at G2/M phase at 64 uM incubated for 24 hrs by annexin-V/FITC staining-based FACS flow cytometry analysis (reference value: 28.75 %); assay type: functional
HepG2 [16] = test: Induction of cell cycle arrest in human HepG2 cells assessed as accumulation at Go/G1 phase at 64 uM incubated for 24 hrs by annexin-V/FITC staining-based FACS flow cytometry analysis (reference value: 54.61 %); assay type: functional
Cell membrane [17] = test: Induction of cell membrane disruption in Escherichia coli O157:H7 CICC 21530 assessed as propidium iodide-positive cells at 0.5 times MIC measured after 30 mins by flow cytometry analysis (reference value: 5.7 %); assay type: subcellular
HepG2 [18] = test: Induction of morphological changes in human HepG2 cells assessed as appearance of rounded cells at 32 uM after 24 hrs by SEM analysis; assay type: functional, cell-based
Staphylococcus aureus [19] = test: Induction of morphological changes in Staphylococcus aureus ATCC 29213 assessed as membrane stunting at 1 times MIC after 60 mins by SEM analysis; assay type: functional, organism-based; outline: as §1
[20] = Drug distribution in human HepG2 cells assessed as fluorescence signal in presence of FITC-labelled peptide at 32 uM measured after 8 hrs by DAPI staining based confocal microscopy; assay type: ADME, cell-based; settings: hepg2, 8 h
Outline: (§3)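 HepG2 cells incubated with FITC-labelled peptide at 32 µM. Fluorescence distribution imaged by confocal laser-scanning microscopy at intervals (1, 4 and 8 h).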

Escherichia coli [21] = test: Induction of morphological changes in Escherichia coli O157:H7 CICC 21530 assessed as membrane stunting at 1 times MIC after 60 mins by SEM analysis; assay type: functional, organism-based
HepG2 [22] = test: Induction of cell cycle arrest in human HepG2 cells assessed as accumulation at S phase at 32 uM incubated for 24 hrs by annexin-V/FITC staining-based FACS flow cytometry analysis (reference value: 20.51 %); assay type: functional
Cell membrane [23] = test: Induction of cell membrane disruption in Escherichia coli O157:H7 CICC 21530 assessed as propidium iodide-positive cells measured after 30 mins by flow cytometry analysis; assay type: subcellular
HepG2 [24] = test: Induction of cell cycle arrest in human HepG2 cells assessed as accumulation at Go/G1 phase at 32 uM incubated for 24 hrs by annexin-V/FITC staining-based FACS flow cytometry analysis (reference value: 54.61 %); assay type: functional
Escherichia coli [25] = test: Induction of morphological changes in Escherichia coli O157:H7 CICC 21530 assessed as membrane destruction at 1 times MIC after 60 mins by SEM analysis; assay type: functional, organism-based
HepG2 [26] = test: Induction of apoptosis in human HepG2 cells assessed as nucleus budding at 32 uM incubated for 2 to 4 hrs by DAPI staining based confocal microscopy; assay type: functional, cell-based; settings: time 2-4 hrs; outline: as §2
[27] = Drug localization in cell membrane of human HepG2 cells assessed as green fluorescent signal in presence of FITC-labelled peptide at 32 uM measured up to 8 hrs by DAPI staining based confocal microscopy; assay type: ADME, cell membranes; settings: hepg2, 8 h; outline: as §3
HepG2 [28] = test: Induction of ROS generation in human HepG2 cells assessed as increase in visual fluorescence intensity up to 32 uM measured at 2 hr by DCFH-DA staining-based fluorescence analysis; assay type: functional, cell-based; settings: dose microM <=32, time 2.0 hrs
Escherichia coli [29] = test: Induction of morphological changes in Escherichia coli O157:H7 CICC 21530 assessed as membrane alteration at 1 times MIC after 60 mins by TEM analysis; assay type: functional, organism-based

Substance	Activity (Staphylococcus aureus [1])	Activity (HepG2 [3])	Activity (Cell membrane [4])	Activity (Staphylococcus aureus [6])	Activity (Staphylococcus aureus [8])	Activity (Escherichia coli [9])	Activity (HepG2 [11])	Activity (HepG2 [12])	Activity (Escherichia coli [13])	Activity (HepG2 [14])	Activity (HepG2 [15])	Activity (HepG2 [16])	Activity (Cell membrane [17])	Activity (Staphylococcus aureus [19])	Activity (Escherichia coli [21])	Activity (HepG2 [22])	Activity (Cell membrane [23])	Activity (HepG2 [24])	Activity (Escherichia coli [25])	further results
H-WLRAFRRLVRRLARGLRR-NH2	Active	11.48%	98%	Active	Active	Active	24.8%	77.66%	Active	21.23%	5.67%	5.83%	78.9%	Active	Active	33.17%	Dose-dependent effect	21.35%	Active	Activity (HepG2 [2]): Active; Activity (Staphylococcus aureus [5]): Active; Activity (HepG2 [7]): Active; Activity (HepG2 [10]): Tde; Activity (HepG2 [18]): Active; Drug uptake [20]: Active; Activity (HepG2 [26]): Active; Drug uptake [27]: Active; Activity (HepG2 [28]): Active
H-WGEAFSAGVHRLANGGNG-NH2	Active	31.61%	27.7%	Active	Active	Active	1.06%	2.26%	Active	29.33%	30.85%	34.77%	14.3%	Active	Active	25.26%	Dose-dependent effect	52.45%	Active	Activity (Escherichia coli [29]): Active

From ChEMBL document CHEMBL4765236, “Insights into the Antimicrobial Activity and Cytotoxicity of Engineered α-Helical Peptide Amphiphiles” (J Med Chem, 2016)
